Experimental data as given in ChEMBL document CHEMBL4145441, “Discovery of N-(5-((5-chloro-4-((2-(isopropylsulfonyl)phenyl)amino)pyrimidin-2-yl)amino)-4-methoxy-2-(4-methyl-1,4-diazepan-1-yl)phenyl)acrylamide (CHMFL-ALK/EGFR-050) as a potent ALK/EGFR dual kinase inhibitor capable of overcoming a variety of ALK/EGFR associated drug resistant mutants in NSCLC” (Eur J Med Chem, 2017).
Calls of active or inactive are those of the source. The rule behind the calls is not given here.

Tests used:
[1] = Cmax in Sprague-Dawley rat at 10 mg/kg, po; type: ADME, organism-based; parameters: dose 10 mg/kg, route oral; conditions: in vivo
Method in brief: (§1)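 Rats dosed once intravenously at 1 mg/kg or orally at 10 mg/kg. Plasma exposure parameters derived: AUC0-t, AUC0-∞, MRT(0-t), Cmax, Tmax, T1/2 and oral bioavailability (F%). Values reported as mean ± spread.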

Homo sapiens [2] = species on record: Homo sapiens; assay: Selectivity index, ratio of IC50 for recombinant human GST-tagged EGFR L858R mutant to IC50 for recombinant human GST-tagged EGFR T790M mutant
[3] = Half life in Sprague-Dawley rat at 1 mg/kg, iv; type: ADME, organism-based; conditions: in vivo; method in brief: as §1
[4] = molecular target: T1, Epidermal growth factor receptor (Homo sapiens, UniProt P00533); assay: Inhibition of EGFR in human A549 cells assessed as reduction in EGF-induced AKT phosphorylation at Ser473 residue up to 3 uM after 4 hrs by immunoblotting method; type: cell-based
NCI-H3122 [5] = assay: Antitumor activity against human NCI-H3122 cells xenografted in nu/nu mouse assessed as tumor growth inhibition at 20 mg/kg, po qd administered for 28 days; type: functional; conditions: 672 h, read-out: TGI
NCI-H1975 [6] = assay: Growth inhibition of human NCI-H1975 cells after 72 hrs by CellTiter-Glo assay; type: functional; conditions: NCI-H1975, 72 h
Method in brief: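 Antiproliferative GI50 against H1975 and H3122 cells; each GI50 value obtained from triplicate testing.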

PC-9 = assay: Induction of apoptosis in human PC9 cells assessed as increase in cleaved caspase-3 expression level at 300 nM to 1 uM after 24 hrs by Western blot method; type: functional, cell-based
[7] = molecular target: ALK tyrosine kinase receptor (Homo sapiens, UniProt Q9UM73, R1275Q); assay: Inhibition of recombinant human N-terminal GST/His6-fused ALK R1275Q mutant expressed in Sf9 insect cells using Tyr 1 peptide as substrate after 1 hr by Z-LYTE assay
NCI-H1975 [8] = assay: Antitumor activity against human NCI-H1975 cells xenografted in po dosed nu/nu mouse assessed as decrease in cell proliferation administered for 21 days by Ki67 staining-based immunohistochemical analysis
NCI-H1975 [9] = assay: Antitumor activity against human NCI-H1975 cells xenografted in po dosed nu/nu mouse assessed as tumor growth inhibition administered for 21 days
[10] = Tmax in Sprague-Dawley rat at 10 mg/kg, po; type: ADME, organism-based; conditions: in vivo
Method in brief: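 Pharmacokinetics in rats given a single dose either intravenously at 1 mg/kg or orally at 10 mg/kg. Plasma parameters derived include AUC0-t, AUC0-∞, MRT(0-t), Cmax, Tmax, T1/2 and oral F (%).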

A549 [11] = assay: Cell cycle arrest in human A549 cells assessed as accumulation at G0/G1 phase at 0.03 to 1 uM after 24 hrs by propidium iodide/RNase staining-based flow cytometry; type: functional
Homo sapiens [12] = species on record: Homo sapiens; assay: Selectivity index, ratio of IC50 for recombinant human wild-type His-tagged EGFR to IC50 for recombinant human GST-tagged EGFR T790M mutant
NCI-H3122 [13] = assay: Cell cycle arrest in human NCI-H3122 cells assessed as accumulation at G0/G1 phase at 0.03 to 0.3 uM after 24 hrs by propidium iodide/RNase staining-based flow cytometry; type: functional
A549 [14] = assay: Antiproliferative activity against human A549 cells harboring wild-type EGFR after 72 hrs by CellTiter-Glo assay; type: functional; conditions: A549, 72 h
NCI-H3122 [15] = assay: Induction of apoptosis in human NCI-H3122 cells xenografted in po dosed nu/nu mouse administered for 28 days by DAB-chromogen-based TUNEL assay; type: functional, organism-based
[16] = Antiproliferative activity against CHL cells after 72 hrs by CellTiter-Glo assay; type: cell-based, Cricetulus griseus; conditions: chinese hamster
A549 [17] = assay: Induction of apoptosis in human A549 cells assessed as increase in cleaved PARP expression level up to 1 uM after 24 hrs by Western blot method; type: functional, cell-based
NCI-H1975 [18] = assay: Induction of apoptosis in human NCI-H1975 cells xenografted in po dosed nu/nu mouse administered for 21 days by DAB-chromogen-based TUNEL assay
[19] = molecular target: ALK tyrosine kinase receptor (Homo sapiens, UniProt Q9UM73, C1156Y); assay: Inhibition of recombinant human N-terminal GST/His6-fused ALK C1156Y mutant expressed in Sf9 insect cells using Tyr 1 peptide as substrate after 1 hr by Z-LYTE assay
[20] = molecular target: T1, Epidermal growth factor receptor; assay: Inhibition of recombinant human wild-type His-tagged EGFR expressed in mammalian expression system using Tyr 4 peptide as substrate after 1 hr in presence of ATP by Z-LYTE kinase assay
NCI-H3122 [21] = assay: Antitumor activity against human NCI-H3122 cells xenografted in nu/nu mouse assessed as tumor growth inhibition at 40 mg/kg, po qd administered for 28 days; type: functional; conditions: 672 h, read-out: TGI
[22] = AUC (0 to t) in Sprague-Dawley rat at 10 mg/kg, po; type: ADME, organism-based; conditions: in vivo; method in brief: as §1
[23] = molecular target: T1, Epidermal growth factor receptor; assay: Inhibition of EGFR phosphorylation at Y1068 in human PC9 cells at 30 nM after 4 hrs by immunoblotting method; type: cell-based
[24] = molecular target: Epidermal growth factor receptor (Homo sapiens, UniProt P00533, T790M); assay: Inhibition of recombinant human GST-tagged EGFR T790M mutant expressed in Baculovirus expression system using Tyr 4 peptide as substrate after 1 hr in presence of ATP by Z-LYTE assay
[25] = molecular target: T1, Epidermal growth factor receptor; assay: Inhibition of full length EGFR del19 mutant (unknown origin) expressed in mouse BAF3 cells assessed as decrease in cell proliferation after 72 hrs by CellTiter-Glo assay; type: cell-based
[26] = molecular target: ALK tyrosine kinase receptor (Homo sapiens, UniProt Q9UM73, L1196M); assay: Inhibition of recombinant human N-terminal GST/His6-fused ALK L1196M mutant expressed in Sf9 insect cells using Tyr 1 peptide as substrate after 1 hr by Z-LYTE assay
ALK tyrosine kinase receptor (Homo sapiens, UniProt Q9UM73, L1196M), sequence (Q9UM73 19-1620 L1196M limits assumed): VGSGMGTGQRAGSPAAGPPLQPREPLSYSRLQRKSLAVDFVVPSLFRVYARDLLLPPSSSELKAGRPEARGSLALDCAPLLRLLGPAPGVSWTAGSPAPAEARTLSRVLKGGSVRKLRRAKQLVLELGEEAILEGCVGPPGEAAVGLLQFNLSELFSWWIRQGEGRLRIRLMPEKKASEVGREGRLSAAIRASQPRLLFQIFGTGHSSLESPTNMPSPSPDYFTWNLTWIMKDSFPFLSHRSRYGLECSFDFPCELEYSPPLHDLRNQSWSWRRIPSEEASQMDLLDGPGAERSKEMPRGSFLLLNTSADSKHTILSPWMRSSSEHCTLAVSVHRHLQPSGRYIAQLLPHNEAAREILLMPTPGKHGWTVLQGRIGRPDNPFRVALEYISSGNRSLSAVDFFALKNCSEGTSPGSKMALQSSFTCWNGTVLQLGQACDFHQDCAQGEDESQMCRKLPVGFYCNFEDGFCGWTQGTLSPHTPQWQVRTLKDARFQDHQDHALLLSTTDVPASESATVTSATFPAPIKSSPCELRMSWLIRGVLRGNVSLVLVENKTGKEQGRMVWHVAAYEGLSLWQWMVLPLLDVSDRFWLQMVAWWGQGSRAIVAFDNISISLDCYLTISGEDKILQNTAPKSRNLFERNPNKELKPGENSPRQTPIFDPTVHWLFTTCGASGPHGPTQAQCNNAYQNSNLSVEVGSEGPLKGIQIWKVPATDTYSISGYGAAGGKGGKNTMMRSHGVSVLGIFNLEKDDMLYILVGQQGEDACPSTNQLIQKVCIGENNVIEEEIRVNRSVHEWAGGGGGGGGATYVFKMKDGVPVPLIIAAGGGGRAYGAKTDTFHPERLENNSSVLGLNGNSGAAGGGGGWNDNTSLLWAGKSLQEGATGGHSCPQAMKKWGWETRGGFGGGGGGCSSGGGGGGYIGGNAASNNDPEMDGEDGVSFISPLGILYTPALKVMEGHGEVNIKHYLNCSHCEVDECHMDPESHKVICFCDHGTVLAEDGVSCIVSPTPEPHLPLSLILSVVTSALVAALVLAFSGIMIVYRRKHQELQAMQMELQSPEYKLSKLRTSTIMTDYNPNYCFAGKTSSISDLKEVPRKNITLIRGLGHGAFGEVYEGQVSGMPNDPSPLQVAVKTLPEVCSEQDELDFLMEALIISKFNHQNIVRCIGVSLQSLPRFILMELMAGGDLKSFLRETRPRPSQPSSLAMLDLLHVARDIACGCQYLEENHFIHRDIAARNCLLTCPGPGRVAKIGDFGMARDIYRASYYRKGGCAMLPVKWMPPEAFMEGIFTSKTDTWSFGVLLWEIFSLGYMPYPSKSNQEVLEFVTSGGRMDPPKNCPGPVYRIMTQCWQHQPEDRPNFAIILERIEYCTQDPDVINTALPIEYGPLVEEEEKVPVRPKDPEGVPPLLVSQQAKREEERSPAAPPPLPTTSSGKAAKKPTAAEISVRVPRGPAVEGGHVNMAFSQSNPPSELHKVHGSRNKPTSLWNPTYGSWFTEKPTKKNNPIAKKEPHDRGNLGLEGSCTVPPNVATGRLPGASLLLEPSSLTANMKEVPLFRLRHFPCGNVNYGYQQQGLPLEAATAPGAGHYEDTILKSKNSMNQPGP

T1 sequence (P00533 whole entry): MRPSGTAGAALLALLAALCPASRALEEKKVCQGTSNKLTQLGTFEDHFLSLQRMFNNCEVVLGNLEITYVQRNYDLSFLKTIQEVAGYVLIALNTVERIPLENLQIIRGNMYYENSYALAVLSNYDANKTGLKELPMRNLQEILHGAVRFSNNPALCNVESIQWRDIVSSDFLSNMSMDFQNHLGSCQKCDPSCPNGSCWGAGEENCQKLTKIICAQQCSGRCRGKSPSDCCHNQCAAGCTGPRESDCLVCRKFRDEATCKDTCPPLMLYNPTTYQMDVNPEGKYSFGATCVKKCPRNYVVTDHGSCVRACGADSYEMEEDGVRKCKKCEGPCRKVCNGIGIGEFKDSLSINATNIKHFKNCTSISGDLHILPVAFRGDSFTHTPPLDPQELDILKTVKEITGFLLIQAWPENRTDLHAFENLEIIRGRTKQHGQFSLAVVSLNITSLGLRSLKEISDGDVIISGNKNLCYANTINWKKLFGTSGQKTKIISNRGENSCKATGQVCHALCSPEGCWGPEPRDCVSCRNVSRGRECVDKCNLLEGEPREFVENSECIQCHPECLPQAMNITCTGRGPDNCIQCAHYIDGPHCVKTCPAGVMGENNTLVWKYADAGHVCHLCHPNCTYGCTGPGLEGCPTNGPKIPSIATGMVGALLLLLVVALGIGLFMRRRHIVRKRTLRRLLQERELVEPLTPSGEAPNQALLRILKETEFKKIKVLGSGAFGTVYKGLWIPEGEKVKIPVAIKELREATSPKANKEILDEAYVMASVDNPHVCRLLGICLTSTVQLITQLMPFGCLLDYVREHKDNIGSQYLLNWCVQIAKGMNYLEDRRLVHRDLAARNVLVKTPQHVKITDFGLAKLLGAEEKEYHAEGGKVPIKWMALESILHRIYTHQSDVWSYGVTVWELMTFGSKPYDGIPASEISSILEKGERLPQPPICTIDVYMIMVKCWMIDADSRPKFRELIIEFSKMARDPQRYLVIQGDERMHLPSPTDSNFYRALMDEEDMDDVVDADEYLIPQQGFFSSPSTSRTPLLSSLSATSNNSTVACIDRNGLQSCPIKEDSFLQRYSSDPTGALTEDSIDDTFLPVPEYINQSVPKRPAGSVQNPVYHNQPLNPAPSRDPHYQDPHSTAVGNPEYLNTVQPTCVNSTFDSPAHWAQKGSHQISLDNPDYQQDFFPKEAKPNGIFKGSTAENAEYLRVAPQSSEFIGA
ALK tyrosine kinase receptor (Homo sapiens, UniProt Q9UM73, R1275Q), sequence (Q9UM73 19-1620 R1275Q limits assumed): as the sequence (Q9UM73 19-1620 L1196M limits assumed) above, with M1178L, R1257Q counted along it
Epidermal growth factor receptor (Homo sapiens, UniProt P00533, T790M), sequence (P00533 25-1210 T790M limits assumed): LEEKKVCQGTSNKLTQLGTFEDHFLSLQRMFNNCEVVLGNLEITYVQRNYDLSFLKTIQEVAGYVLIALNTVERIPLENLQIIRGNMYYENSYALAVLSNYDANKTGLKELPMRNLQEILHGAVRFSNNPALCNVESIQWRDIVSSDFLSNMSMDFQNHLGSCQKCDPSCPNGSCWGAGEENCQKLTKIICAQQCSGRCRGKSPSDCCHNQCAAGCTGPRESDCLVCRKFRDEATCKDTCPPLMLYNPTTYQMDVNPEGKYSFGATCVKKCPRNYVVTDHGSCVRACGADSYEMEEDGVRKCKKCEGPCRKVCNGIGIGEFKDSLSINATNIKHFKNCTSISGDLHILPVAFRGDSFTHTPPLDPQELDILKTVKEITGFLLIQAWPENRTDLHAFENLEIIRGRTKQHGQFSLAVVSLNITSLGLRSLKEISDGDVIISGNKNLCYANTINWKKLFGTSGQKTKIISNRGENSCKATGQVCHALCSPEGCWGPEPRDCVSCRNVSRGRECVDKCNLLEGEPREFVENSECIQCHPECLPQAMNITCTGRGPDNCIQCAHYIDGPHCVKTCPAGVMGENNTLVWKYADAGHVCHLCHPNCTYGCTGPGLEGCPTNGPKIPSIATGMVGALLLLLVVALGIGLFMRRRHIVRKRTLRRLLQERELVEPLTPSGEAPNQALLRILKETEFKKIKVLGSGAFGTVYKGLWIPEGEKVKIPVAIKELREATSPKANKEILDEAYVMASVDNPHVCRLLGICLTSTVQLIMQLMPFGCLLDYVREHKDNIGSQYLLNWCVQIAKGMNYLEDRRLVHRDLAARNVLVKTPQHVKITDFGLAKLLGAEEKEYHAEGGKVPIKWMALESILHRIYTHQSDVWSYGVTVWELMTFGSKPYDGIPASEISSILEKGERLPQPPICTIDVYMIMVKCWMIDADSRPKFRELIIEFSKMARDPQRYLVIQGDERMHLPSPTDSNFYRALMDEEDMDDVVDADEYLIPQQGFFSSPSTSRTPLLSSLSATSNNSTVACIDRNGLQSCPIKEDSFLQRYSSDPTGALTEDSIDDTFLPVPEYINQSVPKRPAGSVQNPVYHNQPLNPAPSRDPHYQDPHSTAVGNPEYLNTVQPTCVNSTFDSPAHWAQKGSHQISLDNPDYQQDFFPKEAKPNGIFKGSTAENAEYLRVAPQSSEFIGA
ALK tyrosine kinase receptor (Homo sapiens, UniProt Q9UM73, C1156Y), sequence (Q9UM73 19-1620 C1156Y limits assumed): as the sequence (Q9UM73 19-1620 L1196M limits assumed) above, with C1138Y, M1178L counted along it

SMILES: C=CC(=O)Nc1cc(Nc2ncc(Cl)c(Nc3ccccc3S(=O)(=O)C(C)C)n2)c(OC)cc1N1CCCN(C)CC1
- Cmax [1]: 283 ng/mL
- Ratio IC50 (Homo sapiens [2]): 20 to 30
- half-life [3]: 0.991 h
- inhibition [4]: inactive
- inhibition in vivo at 20 mg/kg (NCI-H3122 [5]): 68.3%
- GI50 (NCI-H1975 [6]): 15 nM
- Activity (PC-9): Active
- IC50 [7]: 0.82 nM
- Activity (NCI-H1975 [8]): Dose-dependent effect
- TGI (NCI-H1975 [9]): Dose-dependent effect
- Tmax [10]: 4 h
- Activity (A549 [11]): inactive
- Ratio IC50 (Homo sapiens [12]): 20 to 30
- Activity (NCI-H3122 [13]): Active
- GI50 (A549 [14]): 5600 nM
- Activity (NCI-H3122 [15]): Dose-dependent effect
- GI50 at 72 h [16]: 3500 nM
- Activity (A549 [17]): inactive
- Activity (NCI-H1975 [18]): Dose-dependent effect
- IC50 [19]: 1 nM
- IC50 [20]: 108 nM
- inhibition in vivo at 40 mg/kg (NCI-H3122 [21]): 78.4%
- AUC(0-t) [22]: 1140 ng·h/mL
- inhibition [23]: Active
- IC50 [24]: 3.9 nM
- GI50 [25]: 8.5 nM
- IC50 [26]: 0.59 nM
